Results reported in ChEMBL document CHEMBL3414532 (J Med Chem, 2015).
pEC50, pIC50: −log10 of the molar value.

What was measured:
[1] = target: T1, Human immunodeficiency virus type 1 reverse transcriptase (Human immunodeficiency virus 1, UniProt Q72547); assay: Inhibition of HIV1 recombinant reverse transcriptase associated catalytically active RNase H domain assessed as reduction in internal cleavage using HTS-1 RNA/DNA duplex substrate by fluorescence assay
[2] = Therapeutic index, ratio of CC50 for human HeLa P4/R5 cells to EC50 for HIV infected in human HeLa P4/R5 cells; type: cell-based; conditions: read-out: Ratio CC50/EC50
[3] = target: T1, Human immunodeficiency virus type 1 reverse transcriptase; assay: Inhibition of reconstituted HIV1 RNase H using RNA/DNA duplex substrate by fluorescence assay
[4] = target: T1, Human immunodeficiency virus type 1 reverse transcriptase; assay: Inhibition of HIV1 recombinant reverse transcriptase polymerase activity using [3H]TTP and poly(rA)-oligo(dT)16 substrate incubated for 20 mins by liquid scintillation spectrometry
In short: (§1)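 HIV RT (WT or NNRTI-resistant mutant, 10 nM) added to start reaction with 10 μM [3H]-TTP and 40 nM poly(rA)-oligo(dT)16 in 50 mM Tris-HCl pH 7.4, 60 mM KCl, 5 mM MgCl2; 20 min at 37 °C. Quenched with ice-cold 10% TCA/20 mM sodium pyrophosphate, glass-fiber filtered, washed with TCA and ethanol; incorporation counted by scintillation.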

[5] = target: T1, Human immunodeficiency virus type 1 reverse transcriptase; assay: Inhibition of HIV1 recombinant reverse transcriptase associated catalytically active RNase H domain assessed as reduction in RNA 5' end directed cleavage using HTS-3 RNA/DNA duplex substrate by fluorescence assay
[6] = target: T1, Human immunodeficiency virus type 1 reverse transcriptase; assay: Inhibition of HIV1 recombinant reverse transcriptase associated catalytically active RNase H domain assessed as reduction in DNA 3' end directed cleavage using HTS-2 RNA/DNA duplex substrate by fluorescence assay
[7] = Selectivity index, ratio of IC50 for HIV integrase to IC50 for HIV1 recombinant reverse transcriptase associated catalytically active RNase H-mediated domain internal cleavage activity
[8] = tested on: Human immunodeficiency virus; assay: Antiviral activity against HIV infected in human HeLa P4/R5 cells pre-incubated for 16 hrs before virus infection and measured 48 hrs post virus infection by fluorescence-based beta-galactosidase detection assay; type: functional, organism-based; conditions: Human immunodeficiency virus 1, P4/R5
In short: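 P4R5 indicator cells (expressing CD4, CXCR4, CCR5 and an HIV LTR-driven β-galactosidase reporter) seeded at 5 × 10^3 per well in DMEM/10% FBS with puromycin (0.5 μg/mL). Drug added 16 h before HIV exposure, then 48 h further incubation. Single replication cycle; infection read by fluorescence-based β-galactosidase detection. Highest concentration tested 50 μM; values are averages of two determinations.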

[9] = Toxicity against human HeLa P4/R5 cells; type: cell-based; conditions: HeLa P4/R5 cells
[10] = target: Human immunodeficiency virus type 1 integrase (Human immunodeficiency virus 1, UniProt Q7ZJM1); assay: Inhibition of HIV integrase pre-incubated for 10 mins before DNA substrate addition
In short: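 Strand transfer assay: 1 μM HIV integrase in 10 mM HEPES pH 7.5, 10% glycerol, 10 mM MnCl2, 1 mM DTT, with compound at 0.13–100 μM final in duplicate, preincubated 10 min at 25 °C. Started with biotin/Cy5-labelled oligo duplex, run 30 min at 37 °C, stopped with EDTA. Mean ± SD from at least three experiments.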

[11] = Inhibition of Escherichia coli RNase H pre-incubated for 10 mins before HTS-1 RNA/DNA duplex substrate addition by fluorescence assay
In short: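 E. coli RNase H at 4 nM with 6 mM MgCl2 and inhibitor at 1, 7 or 30 μM (2% DMSO final) in 50 mM Tris pH 7.8, 50 mM NaCl. Preincubated 10 min at room temperature, then started with 100 nM HTS-1 (fluorescein/Dabcyl RNA/DNA duplex). IC50 taken at curve midpoint; duplicates, at least two independent experiments.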

[12] = Inhibition of Moloney murine leukemia virus reverse transcriptase associated RNase H pre-incubated for 10 mins before HTS-1 RNA/DNA duplex substrate addition by fluorescence assay
In short: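 Preincubated 10 min at room temperature, then started with 100 nM HTS-1 duplex. IC50 at curve midpoint; duplicates, at least two experiments.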

Gag-Pol polyprotein = Gag-Pol polyprotein (Moloney murine leukemia virus isolate Shinnick, UniProt P03355); assay: Inhibition of Moloney murine leukemia virus reverse transcriptase polymerase activity using Td100/Pd18 DNA-DNA substrate incubated for 30 mins by fluorescence assay
[13] = target: T2, Human immunodeficiency virus type 1 reverse transcriptase (Human immunodeficiency virus 1, UniProt Q72547, K103N/L100I); assay: Inhibition of HIV1 reverse transcriptase L100I/K103N mutant associated RNase H domain activity assessed as reduction in reduction in DNA 3' end directed cleavage using HTS-2 RNA/DNA duplex substrate by fluorescence assay
[14] = target: T2, Human immunodeficiency virus type 1 reverse transcriptase; assay: Inhibition of HIV1 reverse transcriptase L100I/K103N mutant polymerase activity using [3H]TTP and poly(rA)-oligo(dT)16 substrate incubated for 20 mins by liquid scintillation spectrometry; in short: as §1
[15] = target: T3, Human immunodeficiency virus type 1 reverse transcriptase (Human immunodeficiency virus 1, UniProt Q72547, Y181C); assay: Inhibition of HIV1 reverse transcriptase Y181C mutant associated RNase H domain activity assessed as reduction in internal cleavage using HTS-1 RNA/DNA duplex substrate by fluorescence assay
[16] = target: T3, Human immunodeficiency virus type 1 reverse transcriptase; assay: Inhibition of HIV1 reverse transcriptase Y181C mutant associated RNase H domain activity assessed as reduction in reduction in DNA 3' end directed cleavage using HTS-2 RNA/DNA duplex substrate by fluorescence assay
[17] = target: T2, Human immunodeficiency virus type 1 reverse transcriptase; assay: Inhibition of HIV1 reverse transcriptase L100I/K103N mutant associated RNase H domain activity assessed as reduction in internal cleavage using HTS-1 RNA/DNA duplex substrate by fluorescence assay
[18] = target: T3, Human immunodeficiency virus type 1 reverse transcriptase; assay: Inhibition of HIV1 reverse transcriptase Y181C mutant polymerase activity using [3H]TTP and poly(rA)-oligo(dT)16 substrate incubated for 20 mins by liquid scintillation spectrometry; in short: as §1

Human immunodeficiency virus type 1 integrase, sequence (Q7ZJM1 whole entry): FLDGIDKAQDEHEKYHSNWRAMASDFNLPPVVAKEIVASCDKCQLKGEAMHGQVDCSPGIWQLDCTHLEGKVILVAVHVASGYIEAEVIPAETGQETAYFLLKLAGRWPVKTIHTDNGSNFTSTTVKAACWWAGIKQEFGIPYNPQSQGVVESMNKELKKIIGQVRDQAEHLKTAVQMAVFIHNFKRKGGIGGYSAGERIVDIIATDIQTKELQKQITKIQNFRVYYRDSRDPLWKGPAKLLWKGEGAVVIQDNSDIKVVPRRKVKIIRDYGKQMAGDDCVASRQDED

| Compound | pIC50 [1] | selectivity ratio [2] | pIC50 [3] | pIC50 [4] | pIC50 [5] | pIC50 [6] | Ratio IC50 [7] | pEC50 [8] | CC50 [9] [nM] | pIC50 [10] | pIC50 [11] | pIC50 [12] | pIC50 (Gag-Pol polyprotein) | pIC50 [13] | pIC50 [14] | pIC50 [15] | pIC50 [16] | pIC50 [17] | pIC50 [18] |
| --- | --- | --- | --- | --- | --- | --- | --- | --- | --- | --- | --- | --- | --- | --- | --- | --- | --- | --- | --- |
| O=C1Cc2cc(Cc3ccc(F)cc3)ccc2C(=O)N1O | 5.89 | > 4 | 6.30 | 5.64 | 5.92 | 6.10 | 28 | 4.89 | > 50000 | 4.44 |  |  |  |  |  |  |  |  |  |
| CS(=O)(=O)c1ccc(-c2ccc(Cc3ccc4c(c3)CC(=O)N(O)C4=O)cc2)cc1 |  |  |  |  |  |  |  |  |  |  | 5.14 | < 4.52 |  |  |  |  |  |  |  |
| N#Cc1ccc(-c2ccc(Cc3ccc4c(c3)CC(=O)N(O)C4=O)cc2)cc1 | 6.05 |  | 6.30 |  | 6.05 | 6.05 |  | 4.89 | > 50000 | < 4.00 | 5.49 | < 4.52 |  |  |  |  |  |  |  |
| O=C1Cc2cc(Cc3ccccc3)ccc2C(=O)N1O | 5.89 |  | 5.96 | 5.77 | 5.96 | 5.85 | 2.9 |  |  | 5.42 | 5.19 | < 4.52 | 5.49 |  |  |  |  |  |  |
| COc1ccc(-c2ccc(Cc3ccc4c(c3)CC(=O)N(O)C4=O)cc2)cc1 |  |  |  |  |  |  |  | 5.00 |  |  |  |  |  |  |  |  |  |  |  |
| O=C1Cc2cc(Cc3ccc(-c4ccc(F)cc4F)cc3)ccc2C(=O)N1O | 5.82 | > 4 | 6.15 | 5.70 | 5.85 | 6.05 |  | 4.89 | > 50000 | < 4.00 |  |  |  |  |  |  |  |  |  |
| O=C1Cc2cc(Cc3ccc(-c4ccc(F)cc4)cc3)ccc2C(=O)N1O | 5.27 |  | 5.55 |  | 5.30 | 5.31 |  | 5.00 |  | < 4.00 | 5.54 | < 4.52 |  |  |  |  |  |  |  |
| NS(=O)(=O)c1ccc(-c2ccc(Cc3ccc4c(c3)CC(=O)N(O)C4=O)cc2)cc1 | 6.40 |  | 6.40 | 6.30 | 6.30 | 6.30 | 9 |  |  | 5.44 | 5.60 | < 4.52 | 5.62 | 6.52 | 6.70 | 6.70 | 6.52 | 6.40 | 6.52 |
